Test results: article PMC12166256 (Clinical Pharmacology and Therapeutics, 2025)
Marks after values point to notes of the source that are not given here.

Test: SAD study: plasma pharmacokinetics
Format: in vivo, human
Conditions: for plasma concentrations: SAD 5 mg, below the LLOQ
Procedure, shortened: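 Healthy males aged 18–55 got single oral doses in six SAD cohorts (5–600 mg), 6 active and 2 placebo per cohort, all fasted. Plasma was drawn pre-dose and at 1, 2, 3, 4, 6, 8, 12, 18, 24, 36, 48, 60 and 72 h; 96 h only for dose levels 4–6. LC–MS/MS, LLOQ 2 ng/mL. Non-compartmental parameters; AUC excluded when extrapolation exceeded 30%.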

SMILES: CN1C(=O)c2cccc(OC(F)F)c2[C@H]2C[C@@H]1c1nc3ccc(-c4cnc(C5(N)CCC5)nc4)cc3n12 [Balinatunfib]
- plasma concentrations: < 2 ng/mL
- plasma concentrations (listed as balinatunfib): In the SAD study, all doses were administered under fasted conditions. The PK parameters were not calculable for any participant receiving a single dose of 5 mg balinatunfib, as all concentrations were below the LLOQ (2 ng/mL).
- C max, geometric mean (SAD 20 mg fasted): (5.12) [24] ng/mL
- C max, mean ± SD (SAD 20 mg fasted): 5.25 ± 1.24 ng/mL
- t last, median (SAD 20 mg fasted): 18.05 h
- t max, median (SAD 20 mg fasted): 5.00 h
- AUC (0 to infinity), mean (SAD 20 mg fasted, n = 1): 101 ^b ± NC ng·h/mL
- t 1/2z, geometric mean (SAD 20 mg fasted, n = 5): (13.6) [48] h
- t 1/2z, mean (SAD 20 mg fasted, n = 5): 15.0 ^c ± 7.21 h
- AUC (0 to infinity), geometric mean (SAD 60 mg fasted): (409) [25] ng·h/mL
- AUC (0 to infinity), mean ± SD (SAD 60 mg fasted): 420 ± 103 ng·h/mL
- C max, geometric mean (SAD 60 mg fasted): (20.5) [24] ng/mL
- C max, mean ± SD (SAD 60 mg fasted): 21.0 ± 5.08 ng/mL
- t 1/2z, geometric mean (SAD 60 mg fasted): (20.9) [28] h
- t 1/2z, mean ± SD (SAD 60 mg fasted): 21.6 ± 6.14 h
- t last, median (SAD 60 mg fasted): 48.00 h
- t max, median (SAD 60 mg fasted): 2.50 h
- AUC (0 to infinity), geometric mean (SAD 180 mg fasted): (2,330) [32] ng·h/mL
- AUC (0 to infinity), mean ± SD (SAD 180 mg fasted): 2,450 ± 782 ng·h/mL
- C max, geometric mean (SAD 180 mg fasted): (117) [36] ng/mL
- C max, mean ± SD (SAD 180 mg fasted): 122 ± 43.7 ng/mL
- t 1/2z, geometric mean (SAD 180 mg fasted): (27.1) [17] h
- t 1/2z, mean ± SD (SAD 180 mg fasted): 27.4 ± 4.74 h
- t last, median (SAD 180 mg fasted): 96.21 h
- t max, median (SAD 180 mg fasted): 2.50 h
- AUC (0 to infinity), geometric mean (SAD 400 mg fasted): (4,220) [49] ng·h/mL
- AUC (0 to infinity), mean ± SD (SAD 400 mg fasted): 4,580 ± 2,240 ng·h/mL
- C max, geometric mean (SAD 400 mg fasted): (261) [49] ng/mL
- C max, mean ± SD (SAD 400 mg fasted): 285 ± 139 ng/mL
- t 1/2z, geometric mean (SAD 400 mg fasted): (24.0) [26] h
- t 1/2z, mean ± SD (SAD 400 mg fasted): 24.7 ± 6.47 h
- t last, median (SAD 400 mg fasted): 96.16 h
- t max, median (SAD 400 mg fasted): 3.00 h
- AUC (0 to infinity), geometric mean (SAD 600 mg fasted): (8,900) [37] ng·h/mL
- AUC (0 to infinity), mean ± SD (SAD 600 mg fasted): 9,640 ± 3,540 ng·h/mL
- C max, geometric mean (SAD 600 mg fasted): (483) [39] ng/mL
- C max, mean ± SD (SAD 600 mg fasted): 525 ± 206 ng/mL
- t 1/2z, geometric mean (SAD 600 mg fasted): (23.9) [22] h
- t 1/2z, mean ± SD (SAD 600 mg fasted): 24.4 ± 5.43 h
- t last, median (SAD 600 mg fasted): 96.01 h
- t max, median (SAD 600 mg fasted): 3.00 h
